# SIRT5 block – sirtuin-5 (human) deacylase inhibition; Q9NXA8; inhibition, % at 15 µM; Purified SirT5, succinyl-peptide AMC, trypsin-coupled fluorescence; 330,000 compounds, 1.1% hits; in the data active means inhibition above about 15%; inconclusive means no clear call, values can overlap the other calls
# Target sequence (Q9NXA8 whole entry, looked up): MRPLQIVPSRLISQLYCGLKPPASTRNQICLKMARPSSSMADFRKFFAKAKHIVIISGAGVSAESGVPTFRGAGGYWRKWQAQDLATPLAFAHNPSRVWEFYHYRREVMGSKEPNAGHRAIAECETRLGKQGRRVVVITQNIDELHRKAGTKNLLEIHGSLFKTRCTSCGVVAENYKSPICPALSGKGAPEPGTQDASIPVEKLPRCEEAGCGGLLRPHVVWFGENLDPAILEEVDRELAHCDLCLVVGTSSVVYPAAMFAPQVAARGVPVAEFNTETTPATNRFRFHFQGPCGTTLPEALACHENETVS
# S100A4 MyoIIA – S100A4-myosin IIA interaction inhibition. S100A4/TAMRA-MyoIIA peptide fluorescence polarization. inhibition, % at 10.7 µM. 360,000 compounds, 0.14% hits;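 active means mean inhibition of at least 70% across replicates, with every replicate also reaching that level; inconclusive means mean inhibition reaches 70% but some replicates fall short; inactive means mean inhibition below 70%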
# Target sequence (P26447 whole entry, looked up): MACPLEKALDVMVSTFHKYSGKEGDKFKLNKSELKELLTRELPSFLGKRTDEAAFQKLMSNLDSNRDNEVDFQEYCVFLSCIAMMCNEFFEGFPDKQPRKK
#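 Assay system: human S100A4 monomer with TAMRA-labelled myosin IIA peptide / Buffer or medium: Calcium-containing HEPES buffer, pH 7.2 / Reagent: TAMRA-labelled myosin IIA heavy-chain peptide probe, 5 nM / Compound: one dose per compound / Timing: polarization read 5 min after assay mix addition, stable 5–60 min / Benchmarks: neutral control DMSO, positive control TFP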
# rRNA inh HTS – inhibitors of bacterial rRNA selective over humanized ribosomes | 350,000 compounds, 1.6% hits | E. coli WT GFP vs humanized-ribosome RFP mutants, fluorescence, 24 h; stronger effect = lower value; DMSO median 0, no signal -100 | AID 720706 | GFP signal change (wild-type ribosome), % (concentration not given with the values);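 active means significant combined selectivity score with lowered wild-type GFP, culture density cut under 30%, mutant RFP and density less affected; inactive means any of these conditions unmet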
# CFTR F508del cor – CFTR F508del correction in bronchial cells; CFBE cells, YFP halide quenching; stimulated with forskolin plus potentiator P3; % fluorescence drop versus neutral controls; activity (quench increase), % at 7.58 µM; 350,000 compounds, 0.36% hits; AID 720511;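 active means mean added fluorescence quench of at least 8% versus neutral control, with both replicates also reaching 8%; inconclusive means only one of the mean or replicate conditions met; inactive means mean below 8% and not both replicates reaching 8%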;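 further: cells transiently co-express mutant CFTR-F508del with the halide-sensitive YFP; corrector assay measuring rescue of mutant channel to the surface after 24 h compound exposure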
# ERAP1 inh – inhibitors of human ERAP1 aminopeptidase | Q9NZ08 | recombinant ERAP1, Leu-AMC fluorescence, 60 min | AID 652197 | 340,000 compounds, 0.15% hits | inhibition, % at 10.7 µM;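 active means mean replicate inhibition of at least 30%, or all replicates individually reaching that 30% level; inactive means mean below 30% and not every replicate reaching it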
# AID977621 – growth inhibition of wild-type GFP E. coli, dose response, H69 mutant RFP, cherry-pick; shares compounds with rRNA inh HTS; E. coli wild-type GFP strain growth, fluorescence, 24 h; activity change, negative = inhibition at 50 µM; 1,900 tested, under 10 active;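 active means Wild-type ribosome reporter drop at least double the humanized mutant ribosome reporter drop, growth loss under a set limit; inconclusive means no clear call, values can overlap the other calls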;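 further: wild-type GFP and H69 mutant RFP strains grown together 50/50 in each well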
# AID977628 – E. coli growth inhibition, wild-type GFP versus h24 humanized RFP strain, dose response, h24 mutant RFP vs wild-type GFP, cherry-pick | shares compounds with rRNA inh HTS | E. coli WT GFP strain growth, fluorescence, 24 h | activity change, negative = inhibition at 50 µM | 1,900 tested, under 10 active;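 active means compound lowering the normal-ribosome reporter at least twice as much as the humanized-ribosome reporter, growth loss under a set limit; inconclusive means no clear call, values can overlap the other calls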;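 further: wild-type GFP and h24 humanized RFP strains co-cultured 1 to 1 per well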
# Hits are given with their value; – = inactive; ? = inconclusive; · = no result given. The list is not random: actives were taken first. Their share in the collection is about 3.1%.
SMILES,SIRT5 block,S100A4 MyoIIA,rRNA inh HTS,CFTR F508del cor,ERAP1 inh,AID977621,AID977628
COc1ccc(-c2nn(-c3ccccc3C)cc2CNCc2cccnc2)cc1F,–,–,-17.8,–,–,–,–
Cc1cccc(C)c1-n1nnnc1C1(C)CCC(=O)N1Cc1cccs1 (stereo unspecified),–,–,-21,–,·,–,·
C[C@@H]1CCCCO[C@@H](CN(C)C(=O)C2CCCCC2)[C@@H](C)CN([C@H](C)CO)C(=O)c2cc(NC(=O)C3CCCCC3)ccc2O1,–,–,–,–,–,·,·
C[C@@H]1CCCCO[C@H](CN(C)Cc2ccccc2)[C@@H](C)CN([C@@H](C)CO)C(=O)c2cc(NC(=O)CCC(F)(F)F)ccc2O1,–,–,–,–,–,·,·
Cc1n(CC(=O)c2ccc(F)cc2)c2ccccc2[n+]1C,–,–,–,–,–,·,·
COc1ccc(C2=NNC(c3cccnc3)=Nc3ccc(OC)cc32)cc1,–,–,–,–,–,·,·
OC[C@@H]1CC[C@@H]2O[C@H](CCc3ccc(C#CCc4ccccc4)cc3)[C@H](n3cc(-c4ccccc4)nn3)C[C@@H]2O1,–,–,·,–,–,·,·
CC(C)NC(=O)N(C)C[C@H]1Oc2ccc(NC(=O)CCCCCC(=O)Nc3ccccc3N)cc2CC(=O)N([C@H](C)CO)C[C@H]1C,–,–,–,–,–,·,·
O=C(c1cccc2ccccc12)C1CCCN(C(=O)CCc2cnccn2)C1 (stereo unspecified),–,–,-21,–,–,–,–
COc1cccc(S(=O)(=O)N[C@H]2C=C[C@H](CC(=O)NCc3ccccc3)O[C@@H]2CO)c1,–,–,–,–,–,·,·
COc1ccccc1C(C(C(=O)c1ccccc1)N1CCOCC1)N1CCOCC1 (stereo unspecified),–,–,-14,–,–,–,?
Nc1c(Cl)cc(C2=NCCn3nc4ccccc4c32)cc1Cl,·,–,-19.9,–,–,–,·
O=C(N[C@H]1CC[C@H](CCNC(=O)C2CCOCC2)O[C@H]1CO)c1ccccn1,–,–,–,–,–,·,·
O=C(COC(=O)c1cccs1)Nc1ccc(Cl)cn1,–,–,–,–,–,·,·
Brc1ccccc1Cn1c(-c2cncs2)nc2ccccc21,–,–,-9.4,–,–,–,–
C=CCNC(=O)c1ccccc1CCc1ccccc1,–,–,-26,–,–,–,–
C[C@@H]1CCCCO[C@H](CN(C)C(=O)CCCN(C)C)[C@@H](C)CN([C@@H](C)CO)C(=O)c2cc(NC(=O)Nc3cccc4ccccc34)ccc2O1,18,–,-39,–,–,–,?
Cc1ccc(-n2nnnc2SCC(=O)NC2CCCc3ccccc32)cc1 (stereo unspecified),–,–,-30,–,–,–,·
COc1ccc(NS(=O)(=O)c2cccc3ccccc23)cc1,–,–,-38.7,–,–,–,·
C[C@H]1CN([C@@H](C)CO)C(=O)c2cc(C#Cc3ccccc3)cnc2O[C@@H]1CN(C)C(=O)C1CC1,–,–,–,–,–,·,·
Cc1noc(C)c1S(=O)(=O)N(C)C[C@H]1Oc2c(NC(=O)C3CC3)cccc2C(=O)N([C@H](C)CO)C[C@H]1C,–,–,–,–,–,·,·
Cc1nn2c(NCc3ccccn3)cc(C(C)C)nc2c1-c1ccccc1,–,–,-21,–,–,·,–
CCCCc1n(CC(=O)c2ccc(Cl)cc2)c2ccccc2[n+]1C,–,–,-19,–,–,·,–
Cc1cc(NC(=O)c2cccc(Oc3ccccc3)c2)n[nH]1,–,–,-22.0,–,–,·,?
CC=Cc1ccc2n(c1=O)C[C@H]1[C@H](CO)[C@@H](C(=O)NC3CCC3)[C@@H]2N1S(=O)(=O)c1cn(C)cn1 (mixture of isomers),–,–,–,·,–,·,·
SMILES,SIRT5 block,S100A4 MyoIIA,rRNA inh HTS,CFTR F508del cor,ERAP1 inh,AID977621,AID977628
CCN(CC)S(=O)(=O)c1ccc(N2CCOCC2)c(NC(=O)c2ccc3c(c2)OCCO3)c1,–,–,–,–,–,·,·
CCCCNC(=O)c1c(N)[nH]c(C(=O)c2ccccc2)c1-c1ccccn1,–,–,-26.8,–,–,–,–
COCC(=O)N1C[C@@H](C)[C@H](OC)CN(C)C(=O)c2cc(NC(=O)c3ccccc3)ccc2OC[C@@H]1C,·,–,–,–,–,·,·
COc1ccc(NC(=O)N[C@@H]2CC[C@@H](CCNC(=O)CCN3CCCCC3)O[C@H]2CO)cc1,–,–,–,–,–,·,·
Cc1cc(C)cc(NS(=O)(=O)c2c(C(=O)N3CCCCCC3)c(C)n(C)c2C)c1,–,–,-29,–,–,–,–
Cc1ccc2nc(-c3ccc(Cl)cc3)c(Cc3ccccc3C(F)(F)F)n2c1,–,–,-16,–,·,–,–
COC(=O)c1nc(-c2ccc(C)cc2)[nH]c1C(C)(C)C,–,–,-21,–,·,–,–
O=S(=O)(Nc1cccc(-c2ccc(N3CCCCCC3)nn2)c1)c1ccc(F)cc1,–,–,-21,–,–,·,?
CCc1cc2c(=O)n(Cc3ccccc3)c(SC3CCOC3=O)nc2s1 (stereo unspecified),–,–,-24,–,–,–,·
Cc1cc(C)nc(OC(C(=O)O)C(OCCC(C)C)(c2ccccc2)c2ccccc2)n1 (stereo unspecified),–,–,–,–,–,·,·
COCCNC(=O)COc1ncnc2scc(-c3ccc(F)cc3)c12,–,–,–,–,–,·,·
CCC(=O)N1[C@@H]2CN(S(=O)(=O)c3ccc(F)cc3)c3ccccc3[C@@H]2[C@@H]1CO,–,–,–,–,–,·,·
CC(=O)N(CCC1(c2ccc(C)cc2)CCOC(C(C)C)C1)Cc1ccco1 (stereo unspecified),–,–,-20,–,–,–,·
COc1ccccc1C#Cc1ccc([C@@H]2[C@H]3CN(C(=O)C4CCCC4)CCCCN3[C@H]2CO)cc1,–,–,·,–,–,·,·
COc1cc2c(cc1OC)CN(CC(=O)Nc1ccccc1SC)CC2,–,–,-20,–,–,–,–
C[C@H]1CCCCO[C@H](CN(C)C(=O)Nc2ccc(C(F)(F)F)cc2)[C@@H](C)CN([C@@H](C)CO)C(=O)c2cc(NC(=O)Nc3ccc4c(c3)OCO4)ccc2O1,–,–,–,–,–,·,·
NC(=O)c1cccc(-c2ccnc3c2CC(C(=O)NCc2ccco2)O3)c1 (stereo unspecified),–,–,–,–,–,·,·
Cc1noc(C)c1S(=O)(=O)Nc1ccc2c(c1)CC(=O)N([C@H](C)CO)C[C@@H](C)[C@@H](CN(C)CC1CCCCC1)O2,–,–,–,–,–,·,·
CN1C(=O)c2cc(NC(=O)c3cnccn3)ccc2OC[C@H]2O[C@@H](CC(=O)NC3CCC3)CC[C@@H]21,–,–,–,–,–,·,·
CCC(=O)N[C@@H]1CC[C@H](CC(=O)NCC2CCCCC2)O[C@H]1CO,–,–,–,–,–,·,·
COc1cccc(-c2ccc([C@@H]3[C@H](CO)N4CCCCN(S(=O)(=O)c5cccs5)C[C@@H]34)cc2)c1,–,–,-46,–,–,·,?
